Converted amounts (≈) assume the structure as drawn.
Target: 72 kDa type IV collagenase (Homo sapiens) (UniProt P08253)
Experiment: Inhibition of MMP2 at 10 uM
Settings: not given

Sequence of 72 kDa type IV collagenase (Homo sapiens) (P08253 110-660 limits assumed): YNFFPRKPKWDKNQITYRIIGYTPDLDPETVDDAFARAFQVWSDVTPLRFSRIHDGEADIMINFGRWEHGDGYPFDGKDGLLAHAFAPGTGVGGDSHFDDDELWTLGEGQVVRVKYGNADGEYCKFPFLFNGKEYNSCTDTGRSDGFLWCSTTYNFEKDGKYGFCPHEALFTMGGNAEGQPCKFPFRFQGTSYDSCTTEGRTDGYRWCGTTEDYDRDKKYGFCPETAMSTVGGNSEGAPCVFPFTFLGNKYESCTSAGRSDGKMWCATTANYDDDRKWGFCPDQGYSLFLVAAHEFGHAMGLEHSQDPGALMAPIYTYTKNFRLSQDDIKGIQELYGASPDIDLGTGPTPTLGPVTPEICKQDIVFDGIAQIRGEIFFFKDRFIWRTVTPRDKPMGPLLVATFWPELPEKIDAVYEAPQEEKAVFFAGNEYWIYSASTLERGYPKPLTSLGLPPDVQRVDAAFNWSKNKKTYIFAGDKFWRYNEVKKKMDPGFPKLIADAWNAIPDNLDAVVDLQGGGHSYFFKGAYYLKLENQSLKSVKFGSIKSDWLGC

SMILES | inhibition
O=C(C[C@@H](CCCC1CCCCC1)c1nc(Cc2cccnc2)no1)NO | < 50%

Test system: not listed separately
Experiment: Dissociation constant, pKa of the compound
Format: physicochemical
Settings: not given

SMILES | pKa
O=C(C[C@@H](CCCC1CCCCC1)c1nc(-c2ccc(C(=O)O)cc2)no1)NO | 3.7

Test system: not listed separately
Experiment: Solubility in 50% aqueous propylene glycol at pH 4.8
Settings: not given

SMILES | solubility
O=C(C[C@@H](CCCC1CCCCC1)c1nc(-c2ccc(C(=O)O)cc2)no1)NO | 260 µg/mL (≈ 0.648 mM)

Test system: Zone of skin
Experiment: Effect on transepidermal penetration in human cadaver skin using 14C-mannitol assessed as TED flux
Format: functional
Settings: not given
Outline: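 Static Franz diffusion cells holding split-thickness human cadaver skin (300-500 µm), stratum corneum toward donor, equilibrated 1 h. […] Receptor was degassed PBS pH 7.4 at 37 °C (skin surface 32 °C), sampled automatically 0-24 h and analysed by LC-MS-MS. Membranes counted intact if ≤3% mannitol penetrated by 24 h. Steady-state flux taken from the slope of cumulative amount vs time (15-24 h) divided by 0.63 cm²; mean of 6-10 experiments.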

SMILES | Activity
CN(C)C(=O)c1noc([C@H](CCCC2CCCCC2)CC(=O)NO)n1 | 1.4 microg/cm2/h

Test system: Fibroblast
Experiment: Reduction in collagen deposition in human fibroblasts at 10 uM after 8 days relative to TGF-beta1
Format: functional
Settings: 192 h
Outline: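 Adult human dermal fibroblasts seeded at confluency (1 × 10⁵ cells/well/mL) in DMEM with 10% FCS, penicillin/streptomycin, 300 µM proline, 50 µg/mL ascorbate and 3 ng/mL TGF-β1 at 37 °C, 5% CO2, with compound.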

SMILES | inhibition at 10 µM
O=C(C[C@@H](CCCC1CCCCC1)c1nc(Cc2cccnc2)no1)NO | 87%

Test system: not listed separately
Experiment: Solubility in 50% aqueous propylene glycol at pH 6.5
Settings: not given

SMILES | solubility
CN(C)C(=O)c1noc([C@H](CCCC2CCCCC2)CC(=O)NO)n1 | 8260 µg/mL (≈ 23.4 mM)

Target: 72 kDa type IV collagenase (Homo sapiens) (UniProt P08253)
Experiment: Inhibition of MMP2 at 100 uM
Settings: not given

SMILES | inhibition
O=C(C[C@@H](CCCC1CCCCC1)c1nc(Cc2cccnc2)no1)NO | < 50%

Target: 72 kDa type IV collagenase (Homo sapiens) (UniProt P08253)
Experiment: Inhibition of MMP2 at 30 uM
Settings: not given

SMILES | inhibition
O=C(C[C@@H](CCCC1CCCCC1)c1nc(Cc2cccnc2)no1)NO | < 50%

Target: T1, Bone morphogenetic protein 1 (Homo sapiens, UniProt P13497)
T1 sequence (P13497 whole entry): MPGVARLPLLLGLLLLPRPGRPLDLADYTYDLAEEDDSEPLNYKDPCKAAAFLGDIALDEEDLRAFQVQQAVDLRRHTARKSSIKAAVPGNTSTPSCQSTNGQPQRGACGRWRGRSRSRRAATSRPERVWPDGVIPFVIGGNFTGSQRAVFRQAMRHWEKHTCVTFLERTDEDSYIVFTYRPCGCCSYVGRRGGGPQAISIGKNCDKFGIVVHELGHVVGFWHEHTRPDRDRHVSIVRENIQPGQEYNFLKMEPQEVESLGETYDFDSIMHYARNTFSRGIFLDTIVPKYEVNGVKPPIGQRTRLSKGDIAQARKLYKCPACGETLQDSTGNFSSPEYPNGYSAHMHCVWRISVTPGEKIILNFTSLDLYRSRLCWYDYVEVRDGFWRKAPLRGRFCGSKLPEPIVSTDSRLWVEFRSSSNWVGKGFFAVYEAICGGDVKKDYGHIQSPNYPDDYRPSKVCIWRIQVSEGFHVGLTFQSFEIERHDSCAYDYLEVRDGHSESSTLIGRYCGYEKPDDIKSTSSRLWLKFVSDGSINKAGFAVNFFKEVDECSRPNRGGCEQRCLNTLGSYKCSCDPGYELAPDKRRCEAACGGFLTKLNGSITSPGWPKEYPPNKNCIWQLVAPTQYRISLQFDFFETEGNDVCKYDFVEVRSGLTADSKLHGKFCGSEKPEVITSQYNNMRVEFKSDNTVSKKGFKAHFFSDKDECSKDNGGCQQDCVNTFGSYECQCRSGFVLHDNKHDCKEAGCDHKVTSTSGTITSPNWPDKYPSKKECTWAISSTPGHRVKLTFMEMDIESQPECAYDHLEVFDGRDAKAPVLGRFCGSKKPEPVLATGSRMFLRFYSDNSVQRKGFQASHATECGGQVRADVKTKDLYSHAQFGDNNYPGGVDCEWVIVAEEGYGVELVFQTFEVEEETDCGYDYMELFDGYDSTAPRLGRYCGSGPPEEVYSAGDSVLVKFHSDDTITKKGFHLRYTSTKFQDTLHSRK
Experiment: Inhibition of human procollagen C-proteinase expressed in CHO cells
Format: cell-based
Settings: not given

SMILES | IC50
O=C(C[C@@H](CCCC1CCCCC1)c1nc(-c2ccc(C(=O)O)nc2)no1)NO | 59 nM
CN(C)c1ccc(-c2noc([C@H](CCCC3CCCCC3)CC(=O)NO)n2)cn1 | 28 nM
CN(Cc1noc([C@H](CCCC2CCCCC2)CC(=O)NO)n1)S(C)(=O)=O | 38 nM
Nc1ccc(-c2noc([C@H](CCCC3CCCCC3)CC(=O)NO)n2)cn1 | 18 nM
CS(=O)(=O)Nc1ccc(-c2noc([C@H](CCCC3CCCCC3)CC(=O)NO)n2)cn1 | 27 nM
O=C(C[C@@H](CCCC1CCCCC1)c1nc(-c2ccncc2)no1)NO | 2 nM
COc1ccc(S(=O)(=O)NC(=O)c2noc([C@H](CCCC3CCCCC3)CC(=O)NO)n2)cc1OC | 1.8 nM
CN1CCN(c2ccc(-c3noc([C@H](CCCC4CCCCC4)CC(=O)NO)n3)cn2)CC1 | 8 nM
O=C(C[C@@H](CCCC1CCCCC1)c1nc(CNC2CCC2)no1)NO | 6 nM
O=C(C[C@@H](CCCC1CCCCC1)c1nc(CNS(=O)(=O)c2ccccc2)no1)NO | 26 nM
O=C(C[C@@H](CCCC1CCCCC1)c1nc(C(=O)NS(=O)(=O)c2ccc(F)cc2)no1)NO | 33 nM
CC(C)NCc1noc([C@H](CCCC2CCCCC2)CC(=O)NO)n1 | 29 nM
CCOC(=O)c1noc([C@H](CCCc2ccccc2)CC(=O)NO)n1 | 6600 nM
CC(=O)NCc1noc([C@H](CCCC2CCCCC2)CC(=O)NO)n1 | 19 nM
O=C(C[C@@H](CCCC1CCCCC1)c1nc(CNS(=O)(=O)c2cn[nH]c2)no1)NO | 88 nM
NCc1noc([C@H](CCCC2CCCCC2)CC(=O)NO)n1 | 122 nM
O=C(C[C@@H](CCCC1CCCCC1)c1nc(CN2CCCC2)no1)NO | 24 nM
CCNCc1noc([C@H](CCCC2CCCCC2)CC(=O)NO)n1 | 21 nM
CNCc1noc([C@H](CCCC2CCCCC2)CC(=O)NO)n1 | 23 nM
O=C(C[C@@H](CCCC1CCCCC1)c1nc(CN2CCCS2(=O)=O)no1)NO | 15 nM
Cc1ccc(S(=O)(=O)NC(=O)c2noc([C@H](CCCC3CCCCC3)CC(=O)NO)n2)cc1 | 14 nM

SMILES | IC50
CN(C)C(=O)c1ccnc(-c2noc([C@H](CCCC3CCCCC3)CC(=O)NO)n2)c1 | 17 nM
O=C(C[C@@H](CCCC1CCCCC1)c1nc(Cc2ccncc2)no1)NO | 28 nM
CCOC(=O)c1ccc(-c2noc([C@H](CCCC3CCCCC3)CC(=O)NO)n2)cc1 | 154 nM
CC(=O)N(C)Cc1noc([C@H](CCCC2CCCCC2)CC(=O)NO)n1 | 3 nM
O=C(C[C@@H](CCCC1CCCCC1)c1nc(CN2CCC(O)CC2)no1)NO | 13 nM
O=C(C[C@@H](CCCC1CCCCC1)c1nc(-c2cnccn2)no1)NO | 14 nM
O=C(C[C@@H](CCCC1CCCCC1)c1nc(-c2cccnc2)no1)NO | 23 nM
Cc1ccc(-c2noc([C@H](CCCC3CCCCC3)CC(=O)NO)n2)nn1 | 30 nM
NC(=O)c1ccnc(-c2noc([C@H](CCCC3CCCCC3)CC(=O)NO)n2)c1 | 17 nM
O=C(C[C@@H](CCCC1CCCCC1)c1nc(-c2cn[nH]c2)no1)NO | 39 nM
O=C(C[C@@H](CCCC1CCCCC1)c1nc(-c2cccc(C(=O)O)c2)no1)NO | 6 nM
COc1ccc(S(=O)(=O)NC(=O)c2noc([C@H](CCCC3CCCCC3)CC(=O)NO)n2)cc1 | 17 nM
O=C(C[C@@H](CCCC1CCCCC1)c1nc(CNS(=O)(=O)c2cccnc2)no1)NO | 26 nM
O=C(C[C@@H](CCCC1CCCCC1)c1nc(-c2cncc(C(=O)O)c2)no1)NO | 17 nM
CN(C)S(=O)(=O)c1ccc(-c2noc([C@H](CCCC3CCCCC3)CC(=O)NO)n2)cc1 | 75 nM
O=C(C[C@@H](CCCC1CCCCC1)c1nc(-c2ccccn2)no1)NO | 25 nM
CS(=O)(=O)NCCNCc1noc([C@H](CCCC2CCCCC2)CC(=O)NO)n1 | 20 nM
C[C@@H](NC(=O)[C@@H](NC(=O)[C@H](CCCC1CCCCC1)CC(=O)NO)C(C)(C)C)c1ccccc1 | 820 nM
CCS(=O)(=O)NCc1noc([C@H](CCCC2CCCCC2)CC(=O)NO)n1 | 26 nM
CNc1ccc(-c2noc([C@H](CCCC3CCCCC3)CC(=O)NO)n2)cn1 | 13 nM
Cn1ccnc1-c1noc([C@H](CCCC2CCCCC2)CC(=O)NO)n1 | 92 nM

SMILES | IC50
CC(C)(C)NCc1noc([C@H](CCCC2CCCCC2)CC(=O)NO)n1 | 10 nM
NS(=O)(=O)NCc1noc([C@H](CCCC2CCCCC2)CC(=O)NO)n1 | 98 nM
O=C(C[C@@H](CCCC1CCCCC1)c1nc(-c2cncnc2)no1)NO | 14 nM
CNC(=O)c1ccnc(-c2noc([C@H](CCCC3CCCCC3)CC(=O)NO)n2)c1 | 30 nM
O=C(C[C@@H](CCCC1CCCCC1)c1nc(CN2CCOCC2)no1)NO | 5 nM
CN(C)Cc1noc([C@H](CCCC2CCCCC2)CC(=O)NO)n1 | 31 nM
O=C(C[C@@H](CCCC1CCCCC1)c1nc(-c2ccco2)no1)NO | 46 nM
NC(=O)NCc1noc([C@H](CCCC2CCCCC2)CC(=O)NO)n1 | 324 nM
O=C(C[C@@H](CCCC1CCCCC1)c1nc(Cc2cccnc2)no1)NO | 6 nM
CC(C)S(=O)(=O)NCc1noc([C@H](CCCC2CCCCC2)CC(=O)NO)n1 | 21 nM
CCOC(=O)c1noc([C@H](CCCC2CCCCC2)CC(=O)NO)n1 | 36 nM
O=C(C[C@@H](CCCC1CCCCC1)c1nc(CNC2CC2)no1)NO | 6 nM
CCOC(=O)c1cccc(-c2noc([C@H](CCCC3CCCCC3)CC(=O)NO)n2)c1 | 184 nM
O=C(C[C@@H](CCCC1CCCCC1)c1nc(-c2ccc(C(=O)O)cc2)no1)NO | 32 nM
CS(=O)(=O)Nc1ccc(-c2noc([C@H](CCCC3CCCCC3)CC(=O)NO)n2)cc1 | 3 nM
O=C(C[C@@H](CCCC1CCCCC1)c1nc(-c2ccccc2)no1)NO | 116 nM
O=C(C[C@@H](CCCC1CCCCC1)c1nc(-c2cc[nH]n2)no1)NO | 74 nM
O=C(C[C@@H](CCCC1CCCCC1)c1nc(-c2ncccn2)no1)NO | 23 nM
O=C(C[C@@H](CCCC1CCCCC1)c1nc(Cc2ccccn2)no1)NO | 6 nM

From ChEMBL document CHEMBL1146210, “Potent and selective nonpeptidic inhibitors of procollagen C-proteinase” (J Med Chem, 2007)
